Measured values: ChEMBL document CHEMBL3124940, “Design, synthesis and biological evaluation of D-ring opened galantamine analogs as multifunctional anti-Alzheimer agents” (Eur J Med Chem, 2014)
pIC50: −log10 of the molar value. The source made the active and inactive calls. The rule behind the calls is not given here.

Columns and labels:
[1] = biological target: Acetylcholinesterase (Electrophorus electricus, UniProt O42275); experiment: Inhibition of electric eel AChE using acetylthiocholine iodide as substrate preincubated for 5 mins followed by substrate addition measured after 5 mins by Ellman's method
Acetylcholinesterase, sequence (O42275 whole entry): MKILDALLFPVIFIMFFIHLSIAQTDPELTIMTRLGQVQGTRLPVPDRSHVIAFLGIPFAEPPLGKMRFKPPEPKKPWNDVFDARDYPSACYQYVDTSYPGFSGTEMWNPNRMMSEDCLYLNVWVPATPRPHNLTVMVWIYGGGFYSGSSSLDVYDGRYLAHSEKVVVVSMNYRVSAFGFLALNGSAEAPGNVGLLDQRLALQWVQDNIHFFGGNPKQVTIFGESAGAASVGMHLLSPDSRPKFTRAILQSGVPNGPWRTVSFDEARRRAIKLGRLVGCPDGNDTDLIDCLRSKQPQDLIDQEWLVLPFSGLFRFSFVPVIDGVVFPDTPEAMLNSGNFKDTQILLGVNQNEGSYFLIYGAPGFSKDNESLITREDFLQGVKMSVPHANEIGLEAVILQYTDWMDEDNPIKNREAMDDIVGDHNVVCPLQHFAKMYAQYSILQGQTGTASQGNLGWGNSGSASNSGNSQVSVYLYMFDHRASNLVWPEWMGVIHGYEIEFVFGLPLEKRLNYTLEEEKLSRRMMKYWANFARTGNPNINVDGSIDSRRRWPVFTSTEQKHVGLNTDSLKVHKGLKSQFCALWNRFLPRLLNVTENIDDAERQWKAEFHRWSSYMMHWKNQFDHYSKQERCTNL

[2] = biological target: Cholinesterase (Equus caballus, UniProt P81908); experiment: Inhibition of equine serum BChE using butyrylthiocholine iodide as substrate preincubated for 5 mins followed by substrate addition measured after 5 mins by Ellman's method
Cholinesterase, sequence (P81908 whole entry): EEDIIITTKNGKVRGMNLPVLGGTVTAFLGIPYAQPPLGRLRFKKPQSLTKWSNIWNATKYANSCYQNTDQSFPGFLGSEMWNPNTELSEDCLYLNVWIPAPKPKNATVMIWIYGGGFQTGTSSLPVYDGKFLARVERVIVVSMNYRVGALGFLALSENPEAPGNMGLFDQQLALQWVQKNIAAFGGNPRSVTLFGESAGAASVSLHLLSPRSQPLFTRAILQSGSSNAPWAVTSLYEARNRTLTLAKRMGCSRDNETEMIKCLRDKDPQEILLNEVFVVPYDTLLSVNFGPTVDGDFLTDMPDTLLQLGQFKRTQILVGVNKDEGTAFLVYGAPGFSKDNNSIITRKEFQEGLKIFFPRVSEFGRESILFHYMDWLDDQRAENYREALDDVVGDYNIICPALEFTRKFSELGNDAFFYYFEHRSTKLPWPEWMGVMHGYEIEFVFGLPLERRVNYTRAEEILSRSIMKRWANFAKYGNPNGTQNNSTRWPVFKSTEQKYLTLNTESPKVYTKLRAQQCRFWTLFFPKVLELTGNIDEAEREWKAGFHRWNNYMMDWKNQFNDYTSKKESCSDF
In short: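 Ellman's method with equine serum BChE and butyrylthiocholine iodide; DTNB read-out at 412 nm, 25 °C. Phosphate buffer pH 8.0. At least five concentrations (normally 10^-4 to 10^-9 M), each in triplicate, to build the inhibition curve. Data are means of at least three determinations.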

[3] = Selectivity ratio of IC50 for electric eel AChE to IC50 for equine serum BChE
In short: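 AChE is electric eel Type VI-S with acetylthiocholine; BChE is equine serum with butyrylthiocholine. At least five concentrations, each in triplicate. Ratio = IC50(AChE)/IC50(BChE).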

[4] = system: Rattus norvegicus; experiment: Antialzheimer activity in Wistar rat scopolamine-induced cognition impairment model assessed as decrease in amount of errors plus baits not found during exploration at 1 umol/100 g body weight, ip treated for 5 mins prior to scopolamine-challenge measured after 20 to 120 mins by eight-arm radial maze test; type: functional, organism-based
In short: (§1)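 Female 60-day-old Wistar rats (Han:Wist) trained in an eight-arm radial maze to error-free trials under 60 s on three consecutive days; each animal served as its own control. Test agent given i.p. in saline 5 min before scopolamine (0.05 mg/100 g b. wt., i.p. in saline). Errors plus baits not found after 10 min, and total searching time, recorded before and 20, 60, 120 min after scopolamine; n = 14, mean ± SEM.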

[5] = Induction of nitric oxide release in PBS at 100 uM at pH 7.4 after 24 hrs by Griess method relative to control; type: physicochemical; conditions: buffer, pH 7.4, 24 h
In short: (§2)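 Test compound at 100 µM in phosphate buffer pH 7.4, alone or with 90 µL rat serum added, incubated 37 °C for 24 h. Griess reagent added, then 30 min at 37 °C with gentle shaking; absorbance read at 540 nm and blank-corrected. Nitrite quantified against an NaNO2 calibration curve and expressed as % of a theoretical 1 mol NO per mol nitrate; n = 3.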

[6] = Induction of nitric oxide release in PBS at 100 uM at pH 7.4 after 24 hrs by Griess method in presence of rat serum; type: physicochemical; conditions: pH 7.4, 24 h; in short: as §2
[7] = system: Rattus norvegicus; experiment: Toxicity in Wistar rat assessed as change in movement at 1 umol/100 g body weight, ip; type: organism-based; conditions: in vivo
[8] = system: Rattus norvegicus; experiment: Antialzheimer activity in Wistar rat scopolamine-induced cognition impairment model assessed as total exploration time at 1 umol/100 g body weight, ip treated for 5 mins prior to scopolamine-challenge by eight-arm radial maze test relative to control; type: functional; in short: as §1
[9] = system: Rattus norvegicus; experiment: Toxicity in Wistar rat scopolamine-induced cognition impairment model assessed as change in movement at 1 umol/100 g body weight, ip; type: organism-based; conditions: in vivo
In short: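 60-day-old female Wistar rats were trained in an eight-arm radial maze to no errors in under 60 s on 3 consecutive days; each rat served as its own control. Compound in saline was given i.p., then scopolamine (0.05 mg/100 g, saline, i.p.) 5 min later. Errors plus baits not found after 10 min and total searching time were recorded before and 20, 60 and 120 min after scopolamine; n = 14, mean ± SEM.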

## CCNCc1cccc2oc3cc(OC)ccc3c12
[1]
  pIC50: 4.72
[2]
  pIC50: 4.65
[3]
  Ratio IC50: 0.85

## COc1ccc2c(c1)[nH]c1cccc(CN(C(=O)CCO[N+](=O)[O-])C(C)C)c12
[4]
  Activity: Active
[1]
  pIC50: 5.66
[2]
  pIC50: 5.60
[3]
  Ratio IC50: 0.88
[5]
  Activity: 4.8%
[6]
  Activity: Active
[7]
  Activity: Non-toxic
[8]
  Time: 107 s
[9]
  Activity: Non-toxic

## COc1ccc2c(c1)oc1cccc(CNCc3ccccc3)c12
[1]
  pIC50: < 4.30
[2]
  pIC50: 4.74

## CC(C)NCc1cccc2oc3cc(O)ccc3c12
[1]
  pIC50: 4.65
[2]
  pIC50: 4.74
[3]
  Ratio IC50: 1.23

## COc1ccc2c(c1)oc1cccc(CNC(C)C)c12
[1]
  pIC50: 4.94
[2]
  pIC50: 4.87
[3]
  Ratio IC50: 0.86

## COc1ccc2c(c1)[nH]c1cccc(CNCc3ccccc3)c12
[1]
  pIC50: < 4.30
[2]
  pIC50: 4.52

## CCN(CC)Cc1cccc2oc3cc(OC)ccc3c12
[1]
  pIC50: 4.41
[2]
  pIC50: 4.56
[3]
  Ratio IC50: 1.43
